From ChEMBL document CHEMBL5705894, “SB1518, a novel macrocyclic pyrimidine-based JAK2 inhibitor for the treatment of myeloid and lymphoid malignancies” (Leukemia, 2011)
Active and inactive are the calls of the source. The rule behind the calls is not given here.

Assays:
[1] = test system: SNU-475; test: Antiproliferative activity against human SNU-475 cells assessed as inhibition of cell viability incubated for 48 hrs by CellTiterGlo assay; format: functional, cell-based; details: SNU-475, 48 h
Summary of the method: (§1)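 Cells seeded at 30–50% confluency in 96-well plates, then treated the next day in triplicate at up to 10 μM for 48 h. Viability read by CellTiter-Glo luminescence. IC50 taken from fitted dose–response curves.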

[2] = test system: T47D; test: Antiproliferative activity against human T47D cells assessed as inhibition of cell viability incubated for 48 hrs by CellTiterGlo assay; format: functional, cell-based
Summary of the method: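 Cells from ATCC, grown per supplier guidance, were seeded at 30–50% confluency and dosed the next day in triplicate at concentrations up to 10 μM for 48 h. Viability was read by luminescent ATP (CellTiter-Glo), and IC50 was fitted from dose–response curves.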

[3] = test system: Karpas-1106P; test: Induction of cell cycle arrest in human KARPAS-1106P cells expressing JAK2 assessed as accumulation of cells at G0/1 phase incubated for 24 hrs by PI staining based flow cytometry; format: functional
Summary of the method: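 Cells were fixed in 70% ice-cold ethanol and stained with propidium iodide, then analysed by flow cytometry for cell-cycle distribution.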

[4] = test system: HCT-116; test: Antiproliferative activity against human HCT-116 cells assessed as inhibition of cell viability incubated for 48 hrs by CellTiterGlo assay; format: functional, cell-based; details: HCT-116, 48 h; summary of the method: as §1
[5] = test system: Karpas-1106P; test: Induction of apoptosis in human KARPAS-1106P cells assessed as activation of caspase-3/7 incubated for 16 hrs; format: functional, cell-based
Summary of the method: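 SET-2 and Karpas 1106P cells were exposed to graded drug concentrations for 16 h. Apoptosis was read as caspase-3/7 activation.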

[6] = test system: Tyrosine-protein kinase JAK2 (Homo sapiens), O60674 [V617F]; details: HEL 92.1.7, dose 1000.0 nM, time 3.0 hrs
Tyrosine-protein kinase JAK2 (Homo sapiens), O60674 [V617F], sequence (O60674 whole entry V617F): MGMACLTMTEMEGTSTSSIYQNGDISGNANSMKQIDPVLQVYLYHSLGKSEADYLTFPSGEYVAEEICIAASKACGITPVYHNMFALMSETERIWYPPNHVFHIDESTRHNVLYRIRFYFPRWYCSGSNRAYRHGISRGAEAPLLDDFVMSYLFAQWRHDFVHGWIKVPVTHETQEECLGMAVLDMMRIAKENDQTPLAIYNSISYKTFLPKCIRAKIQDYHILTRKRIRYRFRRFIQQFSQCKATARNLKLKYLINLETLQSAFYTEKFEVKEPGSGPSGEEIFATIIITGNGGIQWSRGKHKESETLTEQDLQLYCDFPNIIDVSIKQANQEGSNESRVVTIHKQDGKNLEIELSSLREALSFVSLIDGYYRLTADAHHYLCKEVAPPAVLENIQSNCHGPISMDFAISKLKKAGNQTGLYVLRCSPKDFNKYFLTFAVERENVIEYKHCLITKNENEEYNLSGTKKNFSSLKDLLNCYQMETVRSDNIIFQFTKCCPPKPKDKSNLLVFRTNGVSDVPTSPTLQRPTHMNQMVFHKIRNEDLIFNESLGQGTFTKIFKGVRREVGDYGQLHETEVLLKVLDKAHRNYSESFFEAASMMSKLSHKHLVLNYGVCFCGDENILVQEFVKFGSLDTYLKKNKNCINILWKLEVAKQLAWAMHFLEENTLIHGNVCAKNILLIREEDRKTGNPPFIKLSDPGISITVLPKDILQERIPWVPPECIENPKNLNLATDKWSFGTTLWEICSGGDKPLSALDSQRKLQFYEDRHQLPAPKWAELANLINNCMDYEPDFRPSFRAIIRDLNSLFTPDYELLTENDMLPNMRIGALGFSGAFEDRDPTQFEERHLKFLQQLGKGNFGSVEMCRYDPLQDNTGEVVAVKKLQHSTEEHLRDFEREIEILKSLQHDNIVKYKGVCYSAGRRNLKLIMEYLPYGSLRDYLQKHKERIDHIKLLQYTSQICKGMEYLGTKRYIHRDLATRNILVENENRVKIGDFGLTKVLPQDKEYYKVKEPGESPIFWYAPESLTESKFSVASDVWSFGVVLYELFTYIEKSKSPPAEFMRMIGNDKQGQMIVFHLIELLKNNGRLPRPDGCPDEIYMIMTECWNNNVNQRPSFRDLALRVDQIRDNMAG

[7] = test system: Tyrosine-protein kinase JAK2 (Mus musculus), Q62120 [V617F]; test: Inhibition of JAK2 V617F mutant transfected in mouse BaF3 cells assessed as increased JAK2 phosphorylation at Y1007/8 at 8 to 1000 nM incubated for 3 hrs by Western blotting analysis; format: cell-based; details: dose 8-1000 nM
Tyrosine-protein kinase JAK2 (Mus musculus), Q62120 [V617F], sequence (Q62120 as listed by the source): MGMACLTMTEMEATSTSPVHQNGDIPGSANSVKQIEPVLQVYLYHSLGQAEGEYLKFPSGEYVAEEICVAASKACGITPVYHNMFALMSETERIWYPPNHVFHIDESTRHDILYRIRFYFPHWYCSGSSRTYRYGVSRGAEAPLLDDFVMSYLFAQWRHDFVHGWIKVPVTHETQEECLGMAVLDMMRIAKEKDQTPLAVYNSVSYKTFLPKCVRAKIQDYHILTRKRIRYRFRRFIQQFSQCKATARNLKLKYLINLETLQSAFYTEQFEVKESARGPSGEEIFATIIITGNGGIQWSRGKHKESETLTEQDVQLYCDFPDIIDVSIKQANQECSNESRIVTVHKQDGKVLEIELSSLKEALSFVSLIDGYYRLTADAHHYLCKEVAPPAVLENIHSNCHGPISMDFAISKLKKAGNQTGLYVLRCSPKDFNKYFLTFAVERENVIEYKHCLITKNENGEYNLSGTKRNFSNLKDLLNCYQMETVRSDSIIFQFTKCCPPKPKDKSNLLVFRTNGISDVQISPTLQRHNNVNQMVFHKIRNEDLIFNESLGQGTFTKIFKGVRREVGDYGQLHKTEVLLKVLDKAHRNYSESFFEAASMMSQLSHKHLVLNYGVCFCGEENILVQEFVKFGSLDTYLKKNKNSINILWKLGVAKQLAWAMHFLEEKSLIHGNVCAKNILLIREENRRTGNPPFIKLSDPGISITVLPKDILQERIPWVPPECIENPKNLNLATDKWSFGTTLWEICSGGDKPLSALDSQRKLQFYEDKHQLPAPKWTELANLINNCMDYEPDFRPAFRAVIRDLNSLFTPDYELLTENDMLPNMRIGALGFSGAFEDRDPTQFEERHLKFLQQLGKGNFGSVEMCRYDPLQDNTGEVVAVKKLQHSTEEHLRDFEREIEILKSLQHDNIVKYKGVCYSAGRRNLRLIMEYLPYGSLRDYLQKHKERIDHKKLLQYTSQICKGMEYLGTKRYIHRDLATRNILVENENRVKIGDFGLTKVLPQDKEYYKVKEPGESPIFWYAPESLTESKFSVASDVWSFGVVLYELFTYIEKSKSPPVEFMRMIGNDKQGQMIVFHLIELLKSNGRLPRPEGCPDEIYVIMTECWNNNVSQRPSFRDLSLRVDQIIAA

[8] = test system: Tyrosine-protein kinase JAK2 (Homo sapiens), O60674 [V617F]; details: HEL 92.1.7, dose 8-1000 nM, time 3.0 hrs
[9] = Antiproliferative activity against mouse 32D cells harboring JAK2 assessed as inhibition of cell viability incubated for 48 hrs by CellTiterGlo assay; format: functional, cell-based; summary of the method: as §1
[10] = test system: MV4-11; test: Antiproliferative activity against human MV4-11 cells harboring FLT3-ITD mutant assessed as inhibition of cell viability incubated for 48 hrs by CellTiterGlo assay; format: functional, cell-based; details: MV4-11, 48 h; summary of the method: as §1
[11] = test system: Tyrosine-protein kinase JAK2 (Homo sapiens), O60674 [V617F]; details: HEL 92.1.7, dose 8-1000 nM, time 3.0 hrs; remark: listed apart in the source
[12] = molecular target: Tyrosine-protein kinase JAK2 (Homo sapiens) (UniProt O60674); details: HEK-293T, dose 8-1000 nM, time 3.0 hrs
Tyrosine-protein kinase JAK2 (Homo sapiens), sequence (O60674 whole entry): as the sequence (O60674 whole entry V617F) above, with F617V counted along it

[13] = test system: Tyrosine-protein kinase JAK2 (Homo sapiens), O60674 [V617F]; details: HEL 92.1.7, dose 8-1000 nM, time 3.0 hrs; remark: listed apart in the source
[14] = test system: KATO III stomach cancer cell line; test: Antiproliferative activity against human KATO III stomach cancer cell line assessed as inhibition of cell viability incubated for 48 hrs by CellTiterGlo assay; format: functional, cell-based; summary of the method: as §1
[15] = molecular target: Tyrosine-protein kinase JAK2 (Homo sapiens) (UniProt O60674); details: HEK-293T, dose 8-1000 nM, time 3.0 hrs; remark: listed apart in the source
[16] = test system: NCI-H322M; test: Antiproliferative activity against human NCI-H322M cells assessed as inhibition of cell viability incubated for 48 hrs by CellTiterGlo assay; format: functional, cell-based; summary of the method: as §1
[17] = Induction of apoptosis in human EPC cells derived from polycythemia vera patients assessed as activation of caspase-3/7 level incubated for 16 hrs; format: toxicity, cell-based; details: Homo sapiens, EPC
[18] = test system: PC-3; test: Antiproliferative activity against human PC-3 cells assessed as inhibition of cell viability incubated for 48 hrs by CellTiterGlo assay; format: functional, cell-based; details: PC-3, 48 h; summary of the method: as §1
[19] = test system: BaF3; test: Antiproliferative activity against mouse BaF3 cells harboring JAK2 V617F mutant assessed as inhibition of cell viability incubated for 48 hrs by CellTiterGlo assay; format: functional, cell-based; details: BaF3, 48 h; summary of the method: as §1
[20] = molecular target: Tyrosine-protein kinase JAK2 (Homo sapiens) (UniProt O60674); details: HEK-293T, dose 8-1000 nM, time 3.0 hrs; remark: listed apart in the source
[21] = test system: Jurkat E6.1; test: Antiproliferative activity against human Jurkat E6.1 cells assessed as inhibition of cell viability incubated for 48 hrs by CellTiterGlo assay; format: functional, cell-based; details: Jurkat E6.1, 48 h; summary of the method: as §1
[22] = In vivo inhibition of JAK2 V617F mutant in athymic BALB/c nude mouse xenografted with mouse BaF3 cells administered for 24 hrs; format: functional
[23] = test system: LNCaP; test: Antiproliferative activity against human LNCaP cells assessed as inhibition of cell viability incubated for 48 hrs by CellTiterGlo assay; format: functional, cell-based; summary of the method: as §1
[24] = test system: Tyrosine-protein kinase JAK2 (Homo sapiens), O60674 [V617F]; details: SET2, dose 8-1000 nM, time 3.0 hrs
[25] = test system: CHL-1; test: Antiproliferative activity against human CHL-1 cells assessed as inhibition of cell viability incubated for 48 hrs by CellTiterGlo assay; format: functional, cell-based; details: CHL-1, 48 h; summary of the method: as §1
[26] = Cytotoxicity against human EPC cells derived from polycythemia vera patients assessed as inhibition of cell viability incubated for 48 hrs by CellTiterGlo assay; format: toxicity, cell-based
Summary of the method: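 Erythroid progenitors expanded from PBMCs of PV patients or normal volunteers using a 2-step protocol. On day 12 of expansion, cells were exposed to compound for 48 h and viability was read by CellTiter-Glo. Day-12 cells were phenotyped by CD71/CD235A flow staining.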

[27] = test system: Tyrosine-protein kinase JAK2 (Homo sapiens), O60674 [V617F]; details: SET2, dose 8-1000 nM, time 3.0 hrs; remark: listed apart in the source
[28] = molecular target: Tyrosine-protein kinase JAK2 (Homo sapiens) (UniProt O60674); details: Jurkat, dose 40-1000 nM, time 3.0 hrs
[29] = test system: Tyrosine-protein kinase JAK2 (Homo sapiens), O60674 [V617F]; details: HEL 92.1.7, dose 1000.0 nM, time 4-24 hrs
[30] = molecular target: Tyrosine-protein kinase JAK2 (Homo sapiens) (UniProt O60674); details: Jurkat, dose 8-1000 nM, time 3.0 hrs

SMILES: C1=N/C2=N/c3ccc(OCCN4CCCC4)c(c3)COC/C=C/COCc3cccc(c3)C(=C1)N2 [PACRITINIB]
- IC50 [1]: 2440 nM
- IC50 [2]: 1280 nM
- Activity [3]: Dose-Dependent Effect
- IC50 [4]: 1690 nM
- Activity [5]: Dose-Dependent Effect
- EC50 [5]: 1120 nM
- inhibition [6]: Active
- inhibition [7]: Active
- inhibition [8]: Active
- IC50 [9]: 402 nM
- IC50 [10]: 47 nM
- inhibition [11]: Dose-Dependent Effect
- inhibition [12]: Dose-Dependent Effect
- inhibition [13]: Dose-Dependent Effect
- IC50 [14]: 2060 nM
- inhibition [15]: Dose-Dependent Effect
- IC50 [16]: 2180 nM
- EC50 [17]: 224 nM
- IC50 [18]: 770 nM
- IC50 [19]: 160 nM
- inhibition [20]: Dose-Dependent Effect
- IC50 [21]: 839 nM
- FIC50 [22]: 0.019 µM
- IC50 [23]: 917 nM
- inhibition [24]: Active
- IC50 [25]: 1400 nM
- IC50 [26]: 260 nM
- inhibition [27]: Dose-Dependent Effect
- inhibition [28]: Active
- inhibition [29]: Tde
- inhibition [30]: Active
